Laboratory results: ChEMBL document CHEMBL1148356, “Synthesis and biological evaluation of 3-heterocyclyl-7,8,9,10-tetrahydro-(7,10-ethano)-1,2,4-triazolo[3,4-a]phthalazines and analogues as subtype-selective inverse agonists for the GABA(A)alpha5 benzodiazepine binding site” (J Med Chem, 2004)
The source made the active and inactive calls. The rule behind the calls is not given here.

Key:
[1] = molecular target: GABA-A receptor; alpha-1/beta-3/gamma-2 (Homo sapiens) (UniProt P14867+P18507+P28472); experiment: Percent change in electrophysiological response in Xenopus oocytes expressing Alpha1-beta3-gamma2 GABA-A receptor; assay type: functional, cell-based; conditions: Oocyte
Outline: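 Two-electrode voltage clamp on Xenopus oocytes injected with human GABA-A subunit cDNAs, 24-72 h expression, perfused with modified Barth's medium at pH 7.5, clamped between -40 and -70 mV. The GABA EC20 was titrated against a 3 mM GABA maximum. […] Result is % change of control current, mean ± SE of ≥4 oocytes.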

[2] = molecular target: T1, GABA-A receptor; alpha-1/beta-3/gamma-2 (Homo sapiens, UniProt P14867+P18507+P28472); experiment: Binding affinity towards human alpha-1-beta-3-gamma-2 GABA-A receptor using [3H]Ro-151788 expressed in L(tk-) cells; assay type: cell-based
T1 sequence (P14867 whole entry): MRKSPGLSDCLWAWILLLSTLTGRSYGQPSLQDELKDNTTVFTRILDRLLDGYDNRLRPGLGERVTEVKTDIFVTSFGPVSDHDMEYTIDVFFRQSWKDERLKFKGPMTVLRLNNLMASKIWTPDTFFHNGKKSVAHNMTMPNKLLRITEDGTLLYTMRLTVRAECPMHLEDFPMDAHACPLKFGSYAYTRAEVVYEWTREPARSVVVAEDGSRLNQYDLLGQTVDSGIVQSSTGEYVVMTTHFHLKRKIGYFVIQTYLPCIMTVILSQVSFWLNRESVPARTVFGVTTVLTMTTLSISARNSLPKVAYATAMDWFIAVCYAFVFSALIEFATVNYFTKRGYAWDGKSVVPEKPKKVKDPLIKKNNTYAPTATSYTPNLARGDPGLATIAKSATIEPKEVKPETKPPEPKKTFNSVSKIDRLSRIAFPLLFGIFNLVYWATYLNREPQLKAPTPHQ
T1 sequence (P18507 whole entry): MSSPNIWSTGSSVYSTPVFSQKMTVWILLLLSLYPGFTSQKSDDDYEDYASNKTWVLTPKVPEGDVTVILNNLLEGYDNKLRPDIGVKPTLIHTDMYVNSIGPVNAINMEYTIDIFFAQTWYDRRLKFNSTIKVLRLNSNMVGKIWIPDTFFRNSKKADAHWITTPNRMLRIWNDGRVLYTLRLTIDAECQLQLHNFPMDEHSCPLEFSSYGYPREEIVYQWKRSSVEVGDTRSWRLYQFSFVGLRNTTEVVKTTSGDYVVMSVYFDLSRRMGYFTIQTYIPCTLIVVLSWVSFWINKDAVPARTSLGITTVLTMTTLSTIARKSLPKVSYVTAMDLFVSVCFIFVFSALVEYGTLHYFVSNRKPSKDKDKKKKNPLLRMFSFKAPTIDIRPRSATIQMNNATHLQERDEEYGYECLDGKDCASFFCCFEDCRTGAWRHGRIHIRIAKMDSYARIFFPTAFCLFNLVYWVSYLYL
T1 sequence (P28472 whole entry): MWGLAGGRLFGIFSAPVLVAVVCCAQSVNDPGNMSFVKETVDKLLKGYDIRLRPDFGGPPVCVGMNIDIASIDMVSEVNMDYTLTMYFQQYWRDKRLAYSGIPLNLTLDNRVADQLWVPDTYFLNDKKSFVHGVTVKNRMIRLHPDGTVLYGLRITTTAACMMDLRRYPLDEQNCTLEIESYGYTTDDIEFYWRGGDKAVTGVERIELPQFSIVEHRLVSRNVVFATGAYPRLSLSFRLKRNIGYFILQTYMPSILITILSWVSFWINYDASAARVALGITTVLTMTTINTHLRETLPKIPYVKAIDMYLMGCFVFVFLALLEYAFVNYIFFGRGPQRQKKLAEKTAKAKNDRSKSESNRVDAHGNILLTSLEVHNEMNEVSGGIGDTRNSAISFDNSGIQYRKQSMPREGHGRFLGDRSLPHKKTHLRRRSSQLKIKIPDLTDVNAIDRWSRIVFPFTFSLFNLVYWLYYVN

Rattus norvegicus = experiment: Tested for cognitive performance in rats in delayed matching-to-place version of water maze test at 1 mg/kg p.o.; Significant enhancement in performance; assay type: functional, organism-based; design: dose 1 mg/kg

- Efficacy [1]: -2%
- Ki [2]: 1.4 nM
SMILES: Cc1cc(-c2nnc3c4ccccc4c(OCc4ccccn4)nn23)no1
- Activity (Rattus norvegicus): Active
